Published values pooled from the literature.
FLT3: Receptor-type tyrosine-protein kinase FLT3 (FLT3, Homo sapiens, UniProt P36888)

COc1cc2nccc(Oc3ccc(NC(=O)c4c5n(n(-c6ccc(F)cc6)c4=O)CCCC5)cc3)c2cc1OC — inhibition (FLT3; enzyme activity; inhibitor; 0.1 µM): 49%
CN1CC(Oc2cnc(C#N)cc2-c2ccn3nc(NC(=O)C4CC4)cc3c2)C1 — inhibition (FLT3; enzyme activity; inhibitor; 1 µM): 0%
Cn1cnc(Br)c1C1=CN(c2ncnc3[nH]cnc23)CCS1 — inhibition (FLT3; enzyme activity; inhibitor; radiometric; 2 µM): 80.5%
CNc1cccc2cc(C(=O)Nc3ccc(C(=O)O)cc3)c(=O)[nH]c12 — inhibition (FLT3; enzyme activity; inhibitor; 10 µM): 7.9%
O=C(CSc1nc2nccnc2c(=O)n1CCc1ccccc1)Nc1nccs1 — inhibition (FLT3; enzyme activity; inhibitor; 10 µM): 13%
COc1cccc(Nc2cccc(-c3cnc4cc(-c5cnn(C)c5)ccn34)n2)c1 — inhibition (FLT3; cell-free assay; competition with immobilised ligand; 8.4 nM): > 65%
COc1cc2ncnc(Nc3ccc(Oc4ccccc4)c(C)c3C)c2cc1OC — inhibition (FLT3; enzyme activity; inhibitor; 1 µM): 15%
Cn1cncc1C1=CN(c2ncnc3[nH]cnc23)CCS1 — inhibition (FLT3; enzyme activity; inhibitor; radiometric; 2 µM): 88.1%
CC/C(=N\NC(=O)NCc1cccc(O)c1)c1ccc(O)c(C)c1O — inhibition (FLT3; enzyme activity; inhibitor; 0.1 µM): 6%
CCCS(=O)(=O)Nc1ccc(F)c(C(=O)c2c[nH]c3ncc(-c4ccc(Cl)cc4)cc23)c1F — inhibition (FLT3; enzyme activity; inhibitor; 1 µM): < 20%
COc1cc2ncnc(Nc3ccc(Oc4ccccc4)cc3C)c2cc1OC — inhibition (Receptor-type tyrosine-protein kinase FLT3 (FLT3, Homo sapiens, UniProt P36888, D835Y); enzyme activity; inhibitor; 1 µM): 17%
CN(C)C1CCN(CC#Cc2nn(C3CCCC3)c3nc(NCc4ccccc4)ncc23)C1 (stereo not drawn) — inhibition (FLT3; enzyme activity; inhibitor; FRET; 0.1 µM): 13%
